The subject of data set [1] is L1210. Description: Cytotoxicity against mouse L1210 cells assessed as inhibition of [3H]Urd incorporation into macromolecules. It is filed as functional. Summed up: (§1)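 L1210 and CEM cells were given radiolabelled [3H]dThd (DNA), [3H]Urd (RNA) or [3H]Leu (protein). Label incorporated into methanol-insoluble material was measured. IC50 is the concentration that inhibits precursor incorporation by 50%.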

Data set [2] in a line: Cytotoxicity against MDCK cells assessed as reduction of cell viability by MTS dye staining. It is filed as cell-based, Canis lupus familiaris. The note with it: dog. Summed up:
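MDCK cell viability read by colorimetric formazan-based MTS dye staining. CC50 is the compound concentration that reduces cell viability by 50%.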

The subject of data set [3] is FM3A. Nature of the data set: Cytotoxicity against mouse FM3A cells. It is filed as functional, cell-based. Summed up: (§2)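 Proliferation of suspension tumour cells (murine L1210 and FM3A, human Molt4/C8 and CEM) was measured. IC50 is the compound concentration that inhibits cell proliferation by 50%.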
Data set [4] deals with L1210. Description: Cytotoxicity against mouse L1210 cells. Type of data set: functional, cell-based. Summed up:
as §2

The test system of data set [5] is CCRF-CEM. Nature of the data set: Cytotoxicity against human CEM cells assessed as inhibition of [3H]Leu incorporation into macromolecules. It is filed as functional. Summed up: as §1
Data set [6] in a line: Cytotoxicity against human Molt4/C8 cells. Type of data set: functional, cell-based. The note with it: MOLT-4. The method, boiled down:
as §2

The subject of data set [7] is L1210. Description: Cytotoxicity against mouse L1210 cells assessed as inhibition of [3H]Leu incorporation into macromolecules. It is filed as functional. The method, boiled down:
as §1

The test system of data set [8] is L1210. Nature of the data set: Cytotoxicity against mouse L1210 cells assessed as inhibition of [3H]dThd incorporation into macromolecules. It is filed as functional. The method, boiled down: as §1
The subject of data set [9] is CCRF-CEM. Nature of the data set: Cytotoxicity against human CEM cells. It is filed as functional, cell-based. Summed up: as §2
Data set [10] in a line: Cytotoxicity against african green monkey Vero cells assessed as induction of microscopically visible alteration in cell morphology. It is filed as cell-based. The note with it: chlorocebus sabaeus, read-out: MIC. The method, boiled down:
(§3)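 HEL, Vero and HeLa cell cultures were examined under the microscope for changes in cell morphology. MIC is the compound concentration that causes a microscopically visible alteration of cell morphology.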

Data set [11] is described as follows: Cytotoxicity against human HEL cells assessed as induction of microscopically visible alteration in cell morphology. It is filed as cell-based. Particulars: read-out: MIC. Summed up:
as §3

For data set [12], the system named is HeLa. Description: Cytotoxicity against human HeLa cells assessed as induction of microscopically visible alteration in cell morphology. It is filed as functional. The note with it: read-out: MIC. The method, boiled down: as §3
The test system of data set [13] is CCRF-CEM. Description: Cytotoxicity against human CEM cells assessed as inhibition of [3H]Urd incorporation into macromolecules. It is filed as functional. Summed up:
as §1

Data set [14] relates to CCRF-CEM. Description: Cytotoxicity against human CEM cells assessed as inhibition of [3H]dThd incorporation into macromolecules. Type of data set: functional. The method, boiled down:
as §1

Take `C[C@H]1O[C@@H](n2ccc(NC(=O)c3ccccc3)nc2=O)C=C(F)C1=O`: the IC50 (in general, the midpoint of a concentration-inhibition curve) came to 10 µM in [1]; 11.9 µM in [3]; 1.4 µM in data set [4]; 7.9 µM in data set [5]; 1.6 µM in [6]; 12 µM in [7]. For the same molecule, the IC50 in data set [8] was 12 µM; in [9], 1.7 µM; in [13], 12 µM; in data set [14], 11 µM. In addition, the CC50 – broadly, the concentration at which the toxic effect on the cells reaches its halfway point – in data set [2] stood at 8.2 µM. For the same molecule, the MCC in data set [10] and in data set [11] was 20 µM throughout. Moreover, the minimum cytotoxic concentration (MCC) in [12] was found to be 20 µM.
As to `C[C@H]1O[C@@H](n2cnc3c(NC(=O)c4ccccc4)ncnc32)C=C(F)C1=O`, the CC50 in data set [2] worked out at 12 µM. The IC50 stood at 6 µM in [3], 2.4 µM in [4], 5 µM in [6] and 4.3 µM in data set [9]. Further, the MCC in [10] and in data set [11] was 20 µM each time. Moreover, the minimum cytotoxic concentration (MCC) in [12] turned out to be 20 µM.
In the case of `Cc1cn([C@H]2C=C(F)C(=O)[C@@H](C)O2)c(=O)[nH]c1=O`, the CC50 in data set [2] was determined as 0.7 µM. The IC50 in data set [3] was 10 µM; in data set [4], 2.8 µM; in [6], 2.5 µM; in data set [9] it was 2.6 µM. Moreover, the MCC in [10] and in [11] was 20 µM in each case. The minimum cytotoxic concentration (MCC) in data set [12] is 20 µM.
As to `C[C@H]1O[C@@H](n2cc(F)c(=O)[nH]c2=O)C=C(F)C1=O`, the CC50 in [2] was determined as 0.6 µM. Moreover, the IC50 in data set [3] stood at 0.49 µM; in data set [4], 0.82 µM; in data set [6], 3.3 µM; in [9], 3.7 µM. For the same molecule, the MCC in data set [10] and in data set [11] was 20 µM throughout. The minimum cytotoxic concentration (MCC) in data set [12] came to 20 µM.
For the molecule `C[C@H]1O[C@@H](n2ccc(=O)[nH]c2=O)C=C(F)C1=O`, in data set [2], the CC50 is 0.6 µM. The IC50 worked out at 16 µM in [3], 2.9 µM in data set [4], 2.5 µM in data set [6] and 2.2 µM in data set [9]. Further, the MCC in data set [10] and in data set [11] was 20 µM throughout. Besides, in data set [12], the minimum cytotoxic concentration (MCC) stood at 20 µM.

(Values after ChEMBL document CHEMBL1153787, “Unsaturated dideoxy fluoro-ketopyranosyl nucleosides as new cytostatic agents: a convenient synthesis of 2,6-dideoxy-3-fluoro-4-keto-beta-D-glucopyranosyl analogues of uracil, 5-fluorouracil, thymine, N4-benzoyl cytosine and N6-benzoyl adenine” (Eur J Med Chem, 2009).)
